Test results: ChEMBL document CHEMBL3997808 (J Med Chem, 2017)

Experiments:
Mus musculus [1] = experiment: Protection against TNF-induced lethal shock in mouse assessed as reduction in body temperature loss at 3 mg/kg, po pretreated for 15 mins followed by TNF-stimulation measured after 6 hrs relative to control; format: functional; set-up: scale not given: the % may be the effect or the level left
[2] = target: T1, Receptor-interacting serine/threonine-protein kinase 1 (Homo sapiens) (UniProt Q13546)
T1 sequence (whole entry): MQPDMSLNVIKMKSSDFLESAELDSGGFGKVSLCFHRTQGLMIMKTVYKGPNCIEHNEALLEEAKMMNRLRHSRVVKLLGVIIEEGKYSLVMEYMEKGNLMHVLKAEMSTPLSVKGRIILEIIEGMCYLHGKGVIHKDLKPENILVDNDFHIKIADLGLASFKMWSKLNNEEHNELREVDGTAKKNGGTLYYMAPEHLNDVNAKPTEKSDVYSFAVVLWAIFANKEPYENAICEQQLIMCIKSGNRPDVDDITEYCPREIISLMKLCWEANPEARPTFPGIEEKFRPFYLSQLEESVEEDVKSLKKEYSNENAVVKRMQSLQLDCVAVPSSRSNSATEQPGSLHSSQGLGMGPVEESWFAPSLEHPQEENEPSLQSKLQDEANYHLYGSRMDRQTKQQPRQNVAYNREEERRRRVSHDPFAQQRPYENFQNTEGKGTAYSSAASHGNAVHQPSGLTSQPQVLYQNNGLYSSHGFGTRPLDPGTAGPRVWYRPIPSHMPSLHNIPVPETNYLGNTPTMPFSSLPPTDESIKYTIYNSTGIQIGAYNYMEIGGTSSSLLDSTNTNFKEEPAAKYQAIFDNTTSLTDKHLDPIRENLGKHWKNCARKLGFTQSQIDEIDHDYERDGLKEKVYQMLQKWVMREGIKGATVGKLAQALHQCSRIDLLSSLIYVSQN

[3] = Inhibition of RIP1 in cynomolgus monkey whole blood assessed as reduction in TNFalpha/[…]/zVAD FMK/SMAC mimetic RMT 5265-IL-1beta production after 6 hrs by sandwich ELISA; settings: Macaca fascicularis
How it was run: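 Heparinized venous cynomolgus whole blood was stimulated with stocks of TNF (200 ng/mL), QVD-OPh or zVAD.fmk (400 μM) and RMT 5265 (20 μM), with stock values as printed. Compound was a 5-fold dilution series, top 5 μM, in RPMI/1% FBS/1% DMSO. Incubation was 6 h at 37 °C, 5% CO2, then PBS dilution and centrifugation. Supernatant IL-1β was read by sandwich ELISA.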

Mus musculus [4] = experiment: In vivo inhibition of RIP1 in po dosed mouse model of TNF-induced lethal shock assessed as plasma concentration required for reduction in body temperature loss pretreated for 15 mins followed by TNF-stimulation measured after 6 hrs; format: functional, organism-based
Mus musculus [5] = experiment: Protection against TNF/zVAD-induced lethal shock in mouse assessed as reduction in body temperature loss at 10 mg/kg, po pretreated for 15 mins followed by TNF/zVAD-stimulation measured after 3 hrs relative to control; format: functional; set-up: scale not given: the % may be the effect or the level left
Mus musculus [6] = experiment: In vivo inhibition of RIP1 in po dosed mouse model of TNF/zVAD-induced lethal shock assessed as plasma concentration required for reduction in body temperature loss pretreated for 15 mins followed by TNF-stimulation measured after 3 hrs; format: functional, organism-based
Mus musculus [7] = experiment: Protection against TNF/zVAD-induced lethal shock in mouse assessed as reduction in body temperature loss at 50 mg/kg, po pretreated for 15 mins followed by TNF/zVAD-stimulation measured after 3 hrs relative to control; format: functional; set-up: scale not given: the % may be the effect or the level left
[8] = (§1) Displacement of (14-(2-{[3-({2-{[4-(cyanomethyl)phenyl]amino}-6-[(5-cyclopropyl-1H-pyrazol-3-yl)-amino]-4-pyrimidinyl}amino)propyl]amino}-2-oxoethyl)-16,16,18,18-tetramethyl-6,7,7a,8a,9,10,16,18-octahydrobenzo[2'',3'']indolizino-[8'',7'':5',6']pyrano[3',2':3,4]pyrido[1,2-a]indol-5-ium-2-sulfonate from rat RIP1 (1 to 377 residues) expressed in baculovirus infected insect cells measured for 50 mins by fluorescence polarization assay
How it was run: (§2)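 Competitive FP binding assay in which test compounds displace a fluorescently labeled ATP-competitive ligand from RIP1.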

[9] = as §1, with “dog” for “rat”, “373” for “377”; set-up: species or system Canis lupus familiaris; how it was run: as §2
Mus musculus [10] = experiment: Protection against TNF-induced lethal shock in mouse assessed as reduction in body temperature loss at 50 mg/kg, po pretreated for 15 mins followed by TNF-stimulation measured after 6 hrs relative to control; format: functional; set-up: scale not given: the % may be the effect or the level left
Mus musculus [11] = experiment: Protection against TNF/zVAD-induced lethal shock in mouse assessed as reduction in body temperature loss at 3 mg/kg, po pretreated for 15 mins followed by TNF/zVAD-stimulation measured after 3 hrs relative to control; format: functional; set-up: scale not given: the % may be the effect or the level left
Mus musculus [12] = experiment: Protection against TNF-induced lethal shock in mouse assessed as reduction in body temperature loss at 10 mg/kg, po pretreated for 15 mins followed by TNF-stimulation measured after 6 hrs relative to control; format: functional; set-up: scale not given: the % may be the effect or the level left
[13] = as §1, with “rabbit” for “rat”, “371” for “377”; set-up: species or system Oryctolagus cuniculus; how it was run: as §2
[14] = as §1, with “monkey” for “rat”, “379” for “377”; set-up: species or system Macaca mulatta; how it was run: as §2
[15] = as §1, with “mini pig” for “rat”, “375” for “377”; set-up: species or system Sus scrofa; how it was run: as §2

With `CN1C(=O)[C@@H](NC(=O)c2n[nH]c(Cc3ccccc3)n2)COc2ccccc21` [GSK2982772] as the molecule, how does the Activity (Mus musculus [1]) read?
Its Activity is 68%.

And the T1/2 [2]?
The T1/2 was 1.87 h.

And the IC50 [3]?
Its IC50 is 4 nM.

What about the IC50 (Mus musculus [4]) of the same molecule?
The IC50 was 1000 nM.

What about the Activity (Mus musculus [5]) of the same molecule?
The Activity was 63%.

And the IC50 (Mus musculus [6])?
Its IC50 is 3200 nM.

And the Activity (Mus musculus [7])?
Its Activity is 93%.

And the IC50 [8]?
Its IC50 is 2000 nM.

What about the IC50 [9] of the same molecule?
The IC50 was 5000 nM.

And the Activity (Mus musculus [10])?
The Activity was 87%.

And the Activity (Mus musculus [11])?
Its Activity is 13%.

And the Activity (Mus musculus [12])?
Its Activity is 80%.

What about the IC50 [13] of the same molecule?
The IC50 was 790 nM.

What about the IC50 [14] of the same molecule?
The IC50 was 20 nM.

What about the IC50 [15] of the same molecule?
Its IC50 is over 10000 nM.
